SIAE inh: human SIAE inhibitors, primary screen, biochemical, fluorescence polarization, FP-Rh probe, 1536-well HTS; inhibition, % at 9.66 µM; hit rate 0.69% among 370,000; SIAE FP-Rh probe binding; Sialate O-acetylesterase (Homo sapiens), Q9HAT2; AID 1053197, 2014;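 active = inhibition above a cutoff: mean of compounds within the control limits plus 3 SD of those, cut at about 17% in these data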;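 also: 0% = plate median of compound wells and 100% = probe without SIAE protein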
HTRA1 inhibitor: HTRA1 serine protease inhibitors, primary screen, biochemical, fluorescence polarization, HTS; Q92743; AID 504803, 2011; inhibition, % at 5.96 µM; hit rate 0.5% among 340,000; recombinant HTRA1, FP-rhodamine activity-based probe; in the data active = inhibition above about 36%;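 also: 0% = enzyme with DMSO and 100% = wells lacking enzyme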
PRMT1 FP inh: PRMT1 methyltransferase inhibitors, primary screen, biochemical, fluorescence polarization. Protein arginine N-methyltransferase 1 (Homo sapiens), Q99873. recombinant PRMT1, activity-based probe fluorescence polarization. inhibition, % at 2.79 µM. hit rate 1.3% among 370,000. AID 652257, 2013;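 active = inhibition above about 21% made by adding two undisclosed values, limit read from the data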
Target sequence (Q99873 whole entry, looked up): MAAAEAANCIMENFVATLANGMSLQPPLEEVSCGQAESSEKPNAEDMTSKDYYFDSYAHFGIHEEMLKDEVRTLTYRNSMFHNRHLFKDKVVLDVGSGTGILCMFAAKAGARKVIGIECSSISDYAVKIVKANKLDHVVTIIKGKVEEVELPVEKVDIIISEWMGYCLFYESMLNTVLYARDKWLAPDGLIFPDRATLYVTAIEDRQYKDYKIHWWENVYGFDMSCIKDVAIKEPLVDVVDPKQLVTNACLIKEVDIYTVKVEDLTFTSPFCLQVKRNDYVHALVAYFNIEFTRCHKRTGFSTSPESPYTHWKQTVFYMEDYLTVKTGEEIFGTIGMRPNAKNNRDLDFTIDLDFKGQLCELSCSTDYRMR
TCR CD3 inh: inhibitors of human TCR-CD3 interaction, primary screen, biochemical, fluorescence, TAMRA-labeled TCR probe | inhibition, % at 9.4 µM | hit rate 0.37% among 360,000 | AID 651800, 2012; in the data active = inhibition above about 19%;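 also: recombinant mutant TCR 2C K166C tagged with TAMRA read by polarization; 0% = receptor in buffer alone and 100% = receptor with positive control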
mABHD4 FP: ABHD4 inhibitors, primary screen, biochemical, fluorescence polarization, mouse; (Lyso)-N-acylphosphatidylethanolamine lipase (Mus musculus), Q8VD66; purified mABHD4, FP-Rh probe fluorescence polarization; inhibition, % at 8.92 µM; hit rate 0.54% among 370,000; AID 720543, 2013;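 active = inhibition exceeding the mean over every tested compound plus 3 SD, cut at about 30% in these data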;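 also: 0% = plate median of compound wells and 100% = S159A mutant with DMSO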
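system = mouse ABHD4 enzyme, wild type | medium = HEPES pH 7.0, NaCl, Pluronic buffer | also added = FP-Rh probe | incubation = Enzyme–compound pre-incubation 45 min, then probe 60 min, both 25 °C | technique = fluorescence polarization, excitation 525 nm, emission 598 nm, BODIPY TMR filters | controls = S159A mutant high control, sample median low control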
HTRA1 inh conf: HTRA1 protease inhibitors, retest, confirmation, biochemical, fluorescence polarization; recombinant HTRA1, FP-rhodamine activity-based probe; shares compounds with HTRA1 inhibitor; inhibition, % at 5.96 µM; hit rate 66% among 1,600;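 active = mean inhibition over three repeats above a set limit taken from the earlier primary screen, cut at about 37% in these data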;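 also: 0% = HTRA1 with DMSO and 100% = wells lacking HTRA1; inhibitors block probe binding so polarization drops and inhibition rises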
* = called active by the depositor; nt = not tested or not shown. Compounds with a hit are over-represented: about 2.6% of the library has one in this group of screens.

SMILES	SIAE inh	HTRA1 inhibitor	PRMT1 FP inh	TCR CD3 inh	mABHD4 FP	HTRA1 inh conf
COc1cc(N=Nc2ccc(C(=O)N(C)C)cc2)c(C)cc1N	4	8	0	5	24	nt
O=c1nc(/C=C/c2ccc(O)c(O)c2)oc2ccccc12	nt	72*	nt	nt	nt	76*
COc1cc(C)c2sc3ccccc3c(=O)c2c1NCCN(C)C	2	36*	9	-6	24	44*
COC(=O)[C@@]1(Sc2ccc(C)cc2)CC(=O)N(c2ccc(Cl)cc2)[C@@H]1c1ccccc1	-6	nt	0	4	1	nt
Cc1ccc(S(=O)(=O)N2CCN(C(=O)CSc3ccccn3)CC2)c(C)c1	-2	-2	3	8	3	nt
CCC(=C(c1ccc(OC)cc1)c1ccc(OC)cc1)c1cn(CC(O)CN2CCN(C)CC2)c2ccccc12 (stereo unspecified)	13	37*	7	-9	25	39*
Cn1[nH]cc(C=NC(N)=O)c1=O	3	47*	-2	-2	7	1
CN(C)CCCNc1cc(C(C)(C)C)nc2c(-c3ccccc3)cnn12	2	36*	1	1	15	32
C=CCn1c(SCC(=O)c2ccc(O)c(O)c2)nnc1-c1cccc(Cl)c1	3	56*	8	9	23	73*
CCC1(c2ccc(F)cc2)NC(=O)N(CC(=O)N2CCc3ccccc32)C1=O (stereo unspecified)	0	-4	1	-5	5	nt
CCOc1ccc(-n2c(SCC(=O)NC)nnc2-c2ccco2)cc1	0	2	-4	10	-3	nt
Cc1ccc(CNC(=O)Nc2ccc(F)cc2)n1C	-1	4	2	-3	4	nt
O=C(O)[C@H](Cc1ccccc1)NC(=O)[C@H]1O[C@@H](n2ccc(=O)[nH]c2=O)[C@H](O)[C@@H]1O	-2	nt	-2	4	-4	nt
CC(OC(=O)CCN1C(=O)C2CC=CCC2C1=O)C(=O)c1ccc(F)cc1 (stereo unspecified)	-8	6	-4	-3	-10	nt
COc1ccc(S(=O)(=O)NCC2CCC(C(=O)NCc3ccc(F)cc3)CC2)cc1 (stereo unspecified)	7	-7	-1	2	1	nt
CCC(c1ccc(O)c(O)c1)C(CC)c1ccc(O)c(O)c1 (stereo unspecified)	nt	59*	nt	nt	nt	68*
C[C@H]1[C@@H](NC(=O)/C=C/c2ccccc2)CC[C@@]23CCCN2C(=O)CCC[C@@H]13	2	nt	-3	nt	6	nt
Cc1ccc2nc(-c3ccccn3)c(NC3CCCC3)n2c1	5	38*	-1	-6	11	38*
CC(C)c1ccc(S(=O)(=O)N2CCN(CC(=O)c3ccc(O)c(O)c3)CC2)cc1	7	38*	15	12	21	35
COc1cccc(NC(=O)C2(C)CCN2Cc2ccc3ccccc3c2)c1 (stereo unspecified)	-4	nt	-3	-1	-18	nt
C[C@@H]1CN([C@H](C)CO)C(=O)CCCn2cc(nn2)CO[C@H]1CN(C)C(=O)Nc1ccc2c(c1)OCCO2	10	2	1	-1	3	nt
O=C(CCCN1C(=O)/C(=C\c2cccs2)SC1=S)Nc1cccc(C(=O)O)c1	1	7	-3	3	-3	nt
CCc1cccc(CC)c1NC(=S)NCCc1ccc(O)c(O)c1	4	67*	6	-3	11	78*
CCN(CC)S(=O)(=O)c1cccc(C(=O)NC(C(=O)NNC(=O)c2ccccc2F)C(C)C)c1 (stereo unspecified)	-4	8	3	5	-1	nt
COc1cccc2c1C(=N)c1c(O)c3c(c(O)c1C2=O)CC(O)(C(C)=O)CC3OC1CC(N)C(O)C(C)O1 (stereo unspecified)	nt	41*	nt	nt	nt	43*
SMILES	SIAE inh	HTRA1 inhibitor	PRMT1 FP inh	TCR CD3 inh	mABHD4 FP	HTRA1 inh conf
CCCCOCC1CN(CCCC)S(=O)(=O)c2c(cccc2N(C)S(=O)(=O)c2ccc(C)cc2)O1 (stereo unspecified)	0	nt	-6	0	-5	nt
Cc1nn(-c2ccccc2)c2nc(N)c(C#N)c(-c3ccc(O)c(O)c3)c12	-11	74*	4	8	1	76*
O=C(CSc1cccc[n+]1[O-])Nc1cc(Cl)ccc1[N+](=O)[O-]	4	1	4	0	5	nt
CCCCOCC1CN(CCCC)S(=O)(=O)c2c(cccc2Sc2ccc(SC)cc2)O1 (stereo unspecified)	0	nt	-4	1	0	nt
CCC(=O)NC(c1cc(Cl)c2cccnc2c1O)C1CC1 (stereo unspecified)	8	39*	-1	6	1	51*
CCCCCCCCCCCCCCCC[n+]1ccc(/C=N/O)cc1	68*	61*	6	3	51*	81*
O=C(NC1CCCCC1)C(c1ccc(O)c(O)c1)N(C(=O)Cn1nnc2ccccc21)c1cccc(O)c1 (stereo unspecified)	1	47*	4	5	14	49*
Cc1ccc(/C=C/C(=O)c2ccccc(=O)c2O)cc1C	4	37*	13	7	29	44*
O=C1c2cc(Cl)ccc2-c2c(O)cc(Cl)cc21	-3	-11	1	0	11	nt
Cc1ccccc1NC(=O)CSc1nnc(-c2ccco2)c(-c2ccco2)n1	nt	43*	nt	nt	nt	16
COc1ccc(-c2csc(NC3=NCCCCC3)n2)cc1	-2	4	0	8	4	nt
CC(C)C(=O)Nc1nnc(Cc2c[nH]c3ccccc23)s1	-1	3	-6	7	-5	nt
C(=Nc1cccc2c(N=Cc3ccco3)cccc12)c1ccco1	nt	39*	nt	nt	nt	3
Nc1ccccc1N=Nc1ccccc1N	8	42*	4	-5	9	39*
Cc1ccc(-n2c(C)cc(-c3csc(N)n3)c2C)cc1	9	52*	18	-2	18	50*
CN(C)c1ccc(C=Cc2ccnc3c(O)cccc23)cc1	23*	63*	-2	-7	-3	54*
O=C1CCCC2=C1C(c1ccc(Cl)cc1)C1C(=O)c3ccccc3C1=N2 (stereo unspecified)	-3	38*	11	5	29	31
O=C(N/N=C/C1=C(N2CCOCC2)C(=C\c2ccccc2)/CC1)Nc1ccccc1	4	-3	2	-4	9	nt
COc1ccc(NC(=O)N(C)C[C@H]2OCCCC[C@H](C)Oc3ccc(NC(=O)Nc4cccc5ccccc45)cc3C(=O)N([C@@H](C)CO)C[C@H]2C)cc1	-6	nt	1	0	6	nt
CN1CCN(c2nc(NCc3ccco3)nc(N)c2[N+](=O)[O-])CC1	16	5	-3	-1	1	nt
CCOc1cc(CNc2ccc(N3CCCCC3)cc2)cc(Br)c1OCC(=O)NC(C)(C)C	17	45*	8	3	28	3
Cc1c(Cl)cccc1NC(=O)CSc1sc2c(O)cc(=O)[nH]c2c1C#N	-17	-39	1	2	-11	nt
CCCCn1c(N)c(N(CCOC)C(=O)C2CCN(C(=O)c3ccc(Cl)cc3)CC2)c(=O)[nH]c1=O	-4	-2	-10	-3	1	nt
O=C(/C(=N/N=C/c1ccc(O)c(O)c1)c1ccccc1)c1ccccc1	-20	41*	3	7	16	78*
COc1cc(/C=N/n2c(-c3ccc4c(c3)NC(=O)CO4)csc2=Nc2cccc(C)c2)ccc1O	41*	44*	3	-6	21	82*
Cc1cc(C)c(S(=O)(=O)/N=C2\C=C(Nc3ccc(C(=O)O)cc3)C(=O)c3ccccc32)c(C)c1	18*	60*	14	3	71*	52*

From PubChem
